Data set [1] has as its system HUVEC. Nature of the data set: Antiinflammatory activity in HUVEC assessed as inhibition of TNF-alpha-induced cell surface ICAM1 expression at 60 ug/ml preincubated before TNFalpha challenge measured after 16 hrs by ELISA. The data set is classed as functional. To be noted: Homo sapiens. An outline of the steps:
(§1)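 Primary umbilical-cord HUVEC in M-199 with 15% FCS were grown confluent on gelatinized plates. They were pretreated with compound in DMSO, then given TNF-α for 16 h. Cells were fixed in 1% glutaraldehyde (30 min, 4 °C) and blocked in 3% defatted milk (3 h, 37 °C). Detection used anti-ICAM-1 mAb overnight at 4 °C, then peroxidase secondary (3 h, 37 °C). Substrate was o-phenylenediamine in citrate pH 4.5, stopped with 2 N H2SO4, read at A490.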
(ELISA stands for enzyme-linked immunosorbent assay.)

The nature of data set [2]: Cytotoxicity against HUVEC assessed as cell viability at 60 ug/mL after 24 hrs by MTT assay. The class given is cell-based. To be noted: human, HUVEC cells; read-out: Activity. An outline of the steps: (§2)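 Primary HUVEC were exposed for 24 h to compound or vehicle (DMSO alone, 0.25%). Medium was replaced with MTT for the final 4 h. Formazan was then dissolved in DMSO and read at 570 nm. Viability was also checked by trypan blue exclusion.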
A general note: Formazan colour is commonly taken as a measure of viable cells.

Data set [3] deals with HUVEC. The data set is described as follows: Cytotoxicity against HUVEC assessed as cell viability at 6.25 to 200 ug/mL after 24 hrs by MTT assay. The class given is cell-based. To be noted: human. An outline of the steps: as §2
Data set [4] has as its system HUVEC. Nature of the data set: Antiinflammatory activity in HUVEC assessed as inhibition of TNF-alpha-induced cell surface ICAM1 expression preincubated before TNFalpha challenge measured after 16 hrs by ELISA. The class given is functional, cell-based. To be noted: Homo sapiens. An outline of the steps: as §1
In data set [5] the test system is HUVEC. Nature of the data set: Cytotoxicity against HUVEC after 24 hrs by MTT assay. The data set is classed as cell-based. To be noted: human. An outline of the steps:
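Primary endothelial cells isolated from human umbilical cord, grown in M-199 with 15% fetal calf serum, L-glutamine, penicillin, streptomycin, amphotericin and endothelial-cell growth factor, and used after three passages. Cells exposed to vehicle (DMSO 0.25%) or a range of compound concentrations for 24 h. MTT added for the last 4 h, formazan dissolved in DMSO, absorbance read at 570 nm. Trypan blue exclusion also done.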

Data set [6] relates to HUVEC. The data set is described as follows: Antiinflammatory activity in HUVEC assessed as inhibition of TNF-alpha-induced cell surface ICAM1 expression at 271.4 uM/ml preincubated before TNFalpha challenge measured after 16 hrs by ELISA. The class given is functional. To be noted: Homo sapiens. In short, it runs like this:
as §1

Data set [7] has as its system HUVEC. The data set is described as follows: Antiinflammatory activity in HUVEC assessed as inhibition of TNF-alpha-induced cell surface ICAM1 expression at 50 uM/ml preincubated before TNFalpha challenge measured after 16 hrs by ELISA. To be noted: Homo sapiens. The class given is functional.

SMILES strings stand for the structures. In brackets after ≈: the same amount, converted by molar mass.

On to `CC1=NN(c2ccccc2)C(=O)C1C(=O)c1ccccc1` (stereo not drawn), for which the inhibition (usually how much of the control response was suppressed) at 60 µg/mL in the data set on HUVEC [1] came out at 75%. For the same compound, the viability at 24 h, 60 ug/mL in data set [2] came to 95.8%. The Activity result in the data set on HUVEC [3] is “Non-toxic”. In addition, the IC50 (as a rule, the concentration at which inhibition is half-maximal) with HUVEC [4] came to 36.3 µg/mL (≈ 130 µM). For the same compound, the MTD in the data set with HUVEC [5] is 271.4 uM/ml. Also, the inhibition at 271.4 µM with HUVEC [6] was determined as 62%.
As to `CC(=O)C1C(=O)N(c2ccccc2)N=C1c1ccccc1` (stereo not drawn), in the data set on HUVEC [1], the inhibition at 60 µg/mL is 20%. The viability at 24 h, 60 ug/mL in data set [2] was 97.9%.
For `Cc1[nH]n(-c2ccccc2)c(=O)c1C(=O)CC(C)(C)C`, in the data set with HUVEC [1], the inhibition at 60 µg/mL came out at 35%. Further, the viability at 24 h, 60 ug/mL in data set [2] came to 97.1%.
For the compound `CC1=NN(c2ccccc2)C(=O)C1C(=O)C(C)(C)C` (stereo not drawn), the inhibition at 60 µg/mL in the data set on HUVEC [1] is 60%. Further, in data set [2], the viability at 24 h, 60 ug/mL stood at 96.1%.
Take `CC1=NN(c2ccccc2)C(=O)C1C(=O)c1ccco1` (stereo not drawn): the inhibition at 60 µg/mL in the data set with HUVEC [1] was found to be 55%. The viability at 24 h, 60 ug/mL in data set [2] is 96.2%.
Turning to `CC1=NN(c2ccccc2)C(=O)C1C(=O)CCC1CCCC1` (stereo not drawn), in the data set on HUVEC [1], the inhibition at 60 µg/mL turned out to be 35%. Besides, the viability at 24 h, 60 ug/mL in data set [2] is 98.6%.
For the compound `COc1cc(/C=C/C(=O)CC(=O)/C=C/c2ccc(O)c(OC)c2)ccc1O` [CURCUMIN], the MTD in the data set on HUVEC [5] came out at 50 uM/ml. Besides, the inhibition at 50 µM in the data set on HUVEC [7] came out at 90%.

(Values after ChEMBL document CHEMBL1152544, “Inhibitory effect of beta-diketones and their metal complexes on TNF-alpha induced expression of ICAM-1 on human endothelial cells” (Bioorg Med Chem, 2009).)
